# Source: ChEMBL document CHEMBL1142436, “Design and synthesis of 4-substituted indolo[3,2-e][1,2,3]triazolo[1,5-a]pyrimidine derivatives with antitumor activity” (2008)
# How the values were obtained:
# Format in all cases: functional
# IGROV-1 = assay: Growth inhibition of human IGROV1 cells after 48 hrs; conditions: IGROV-1, 48 h
# Summary of the method: (§1)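 NCI ~60-line screen. Cells were grown in RPMI 1640 with 5% FBS and 2 mM L-glutamine and plated at 5000–40000 cells/well. After a 24 h preincubation, five drug concentrations from DMSO stocks were added for 48 h at 37 °C. Cells were TCA-fixed, stained with SRB and read at 515 nm. GI50 was taken from time-zero and control absorbances and reported as pGI50.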
# NCI-H522 = assay: Growth inhibition of human NCI-H522 cells after 48 hrs; conditions: NCI-H522, 48 h; summary of the method: as §1
# Malme-3M = assay: Growth inhibition of human MALME3M cells after 48 hrs; summary of the method: as §1
# HOP-62 = assay: Growth inhibition of human HOP62 cells after 48 hrs; conditions: HOP-62, 48 h; summary of the method: as §1
# OVCAR-3 = assay: Growth inhibition of human OVCAR-3 cells after 48 hrs; conditions: OVCAR-3, 48 h; summary of the method: as §1
# SNB-19 = assay: Growth inhibition of human SNB19 cells after 48 hrs; conditions: SNB-19, 48 h
# Summary of the method: (§2)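 NCI 60-line screen: cells in RPMI 1640 with 5% FBS and 2 mM L-glutamine, plated at 5000–40000 cells/well, grown 24 h (37 °C, 5% CO₂), then exposed to five 10-fold or ½-log dilutions (DMSO stock) for 48 h. Fixed with TCA (final 10% for adherent cells, 16% for suspension cells), then SRB stained with absorbance at 515 nm. GI50 from percentage growth relative to time-zero and control wells.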
# DU-145 = assay: Growth inhibition of human DU145 cells after 48 hrs; conditions: DU-145, 48 h; summary of the method: as §1
# SF-539 = assay: Growth inhibition of human SF539 cells after 48 hrs; conditions: SF-539, 48 h; summary of the method: as §1
# NCI-H322M = assay: Growth inhibition of human NCI-H322M cells after 48 hrs; summary of the method: as §1
# [1] = Growth inhibition of human HS578T cells after 48 hrs; conditions: Hs-578T; summary of the method: as §1
# U-251 = assay: Growth inhibition of human U251 cells after 48 hrs; conditions: U-251, 48 h; summary of the method: as §2
# MOLT-4 = assay: Growth inhibition of human MOLT4 cells after 48 hrs; conditions: MOLT-4, 48 h; summary of the method: as §1
# SF-268 = assay: Growth inhibition of human SF268 cells after 48 hrs; conditions: SF-268, 48 h; summary of the method: as §1
# MCF7 = assay: Growth inhibition of human MCF7 cells after 48 hrs; conditions: MCF7, 48 h; summary of the method: as §1
# A498 = assay: Growth inhibition of human A498 cells after 48 hrs; conditions: A498, 48 h; summary of the method: as §1
# HCC 2998 = assay: Growth inhibition of human HCC2998 cells after 48 hrs; conditions: HCC 2998, 48 h; summary of the method: as §1
# OVCAR-8 = assay: Growth inhibition of human OVCAR8 cells after 48 hrs; conditions: OVCAR-8, 48 h; summary of the method: as §1
# M14 = assay: Growth inhibition of human M14 cells after 48 hrs; conditions: M14, 48 h; summary of the method: as §1
# RXF 393 = assay: Growth inhibition of human RXF393 cells after 48 hrs; conditions: RXF 393, 48 h; summary of the method: as §1
# KM12 = assay: Growth inhibition of human KM12 cells after 48 hrs; conditions: KM12, 48 h; summary of the method: as §1
# SW-620 = assay: Growth inhibition of human SW620 cells after 48 hrs; conditions: SW-620, 48 h; summary of the method: as §2
# HCT-116 = assay: Growth inhibition of human HCT116 cells after 48 hrs; conditions: HCT-116, 48 h; summary of the method: as §1
# RPMI-8226 = assay: Growth inhibition of human RPMI8226 cells after 48 hrs; conditions: RPMI-8226, 48 h; summary of the method: as §1
# T47D = assay: Growth inhibition of human T47D cells after 48 hrs; summary of the method: as §2
# CCRF-CEM = assay: Growth inhibition of human CCRF-CEM cells after 48 hrs; summary of the method: as §1
# SK-MEL-5 = assay: Growth inhibition of human SK-MEL5 cells after 48 hrs; conditions: SK-MEL-5, 48 h; summary of the method: as §1
# ACHN = assay: Growth inhibition of human ACHN cells after 48 hrs; summary of the method: as §1
# COLO 205 = assay: Growth inhibition of human COLO205 cells after 48 hrs; conditions: COLO 205, 48 h; summary of the method: as §1
# NCI-H23 = assay: Growth inhibition of human NCI-H23 cells after 48 hrs; conditions: Homo sapiens, NCI-H23, 48 h; summary of the method: as §1
# NCI-H460 = assay: Growth inhibition of human NCI-H460 cells after 48 hrs; conditions: NCI-H460, 48 h; summary of the method: as §1
# [2] = read-out: Log LC50 (the source's name) (converted)
structure (smiles),measurement,setting,value
Cn1c2ccccc2c2c(=O)n(CCCC(=O)NCC(=O)N(C(=O)NC3CCCCC3)C3CCCCC3)c3c(-c4ccccc4)nnn3c21,GI50,IGROV-1,2.82 µM
same,LC50,IGROV-1,> 100 µM
same,TGI,IGROV-1; read-out: pTGI (converted),33.1 µM
same,GI50,NCI-H522,15.8 µM
same,LC50,NCI-H522,> 100 µM
same,TGI,NCI-H522; read-out: pTGI (converted),81.3 µM
same,GI50,Malme-3M,46.8 µM
same,LC50,Malme-3M,> 100 µM
same,TGI,Malme-3M; read-out: pTGI (converted),> 100 µM
same,GI50,HOP-62,15.1 µM
same,LC50,HOP-62,87.1 µM
same,TGI,HOP-62; read-out: pTGI (converted),36.3 µM
same,GI50,OVCAR-3,19.5 µM
same,LC50,OVCAR-3,> 100 µM
same,TGI,OVCAR-3; read-out: pTGI (converted),95.5 µM
same,LC50,SNB-19,> 100 µM
same,TGI,SNB-19; read-out: pTGI (converted),> 100 µM
same,GI50,DU-145,18.6 µM
same,LC50,DU-145,> 100 µM
same,TGI,DU-145; read-out: pTGI (converted),> 100 µM
same,LC50 (concentration killing 50% of cells),SF-539,> 100 µM
same,TGI,SF-539; read-out: pTGI (converted),57.5 µM
same,GI50,NCI-H322M,> 100 µM
same,LC50,NCI-H322M,> 100 µM
same,TGI,NCI-H322M; read-out: pTGI (converted),> 100 µM
same,GI50,[1],9.33 µM
same,LC50 (50% lethal concentration),[1],> 100 µM
same,TGI,[1]; read-out: pTGI (converted),> 100 µM
same,GI50,U-251,12.3 µM
same,LC50,U-251,> 100 µM
same,TGI,U-251; read-out: pTGI (converted),38 µM
same,GI50,MOLT-4,14.5 µM
same,LC50,MOLT-4,> 100 µM
same,TGI,MOLT-4; read-out: pTGI (converted),> 100 µM
same,GI50,SF-268,15.1 µM
same,CC50,SF-268; [2],> 100 µM
same,TGI,SF-268; read-out: pTGI (converted),> 100 µM
same,GI50,MCF7,3.63 µM
same,LC50,MCF7,> 100 µM
same,TGI,MCF7; read-out: pTGI (converted),> 100 µM
same,GI50,A498,30.9 µM
same,CC50,A498; [2],> 100 µM
same,TGI,A498; read-out: pTGI (converted),> 100 µM
same,GI50,HCC 2998,10.2 µM
same,LC50,HCC 2998,70.8 µM
same,TGI,HCC 2998; read-out: pTGI (converted),26.9 µM
same,LC50,OVCAR-8,> 100 µM
same,GI50,M14,30.9 µM
same,LC50,M14,> 100 µM
same,TGI,M14; read-out: pTGI (converted),> 100 µM
same,GI50,RXF 393,11 µM
same,LC50,RXF 393,> 100 µM
same,TGI,RXF 393; read-out: pTGI (converted),37.2 µM
same,GI50,KM12,31.6 µM
same,LC50,KM12,> 100 µM
same,TGI,KM12; read-out: pTGI (converted),> 100 µM
same,GI50,SW-620,3.8 µM
same,"LC50 (lethal concentration, 50% cell kill)",SW-620,> 100 µM
same,TGI,SW-620; read-out: pTGI (converted),> 100 µM
same,GI50,HCT-116,14.1 µM
same,LC50,HCT-116,> 100 µM
same,TGI,HCT-116; read-out: pTGI (converted),42.7 µM
same,GI50,RPMI-8226,4.27 µM
same,LC50,RPMI-8226,97.7 µM
same,TGI,RPMI-8226; read-out: pTGI (converted),21.4 µM
same,CC50,T47D; [2],> 100 µM
same,TGI,T47D; read-out: pTGI (converted),> 100 µM
same,GI50,CCRF-CEM,8.32 µM
same,LC50,CCRF-CEM,> 100 µM
same,TGI,CCRF-CEM; read-out: pTGI (converted),57.5 µM
same,GI50,SK-MEL-5,6.03 µM
same,LC50,SK-MEL-5,> 100 µM
same,TGI,SK-MEL-5; read-out: pTGI (converted),31.6 µM
same,GI50,ACHN,26.3 µM
same,LC50,ACHN,> 100 µM
same,TGI,ACHN; read-out: pTGI (converted),> 100 µM
same,GI50,COLO 205,2.82 µM
same,LC50,COLO 205,> 100 µM
same,TGI,COLO 205; read-out: pTGI (converted),> 100 µM
same,GI50,NCI-H23,15.5 µM
same,CC50,NCI-H23; [2],69.2 µM
same,TGI,NCI-H23; read-out: pTGI (converted),33.1 µM
same,GI50,NCI-H460,32.4 µM
same,LC50,NCI-H460,> 100 µM
same,TGI,NCI-H460; read-out: pTGI (converted),> 100 µM
